In ChEMBL document CHEMBL1147526, “Sulfonyl-phenyl-ureido benzamidines; a novel structural class of potent antimalarial agents” (Bioorg Med Chem Lett, 2004):

Test system: Plasmodium falciparum
Test: In vitro antimalarial activity against Plasmodium falciparum Dd2
Assay type: functional, organism-based
Procedure, shortened: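 P. falciparum Dd2 grown in RPMI 1640 with 10% heat-treated human serum and 3 mg/l gentamycin, 0.3% parasitaemia, 2.5% haematocrit; compounds 0.3 to 100 μM. After 48 h, [8-³H]hypoxanthine added and incubated a further 18 h. Cells filtered, washed, and incorporated radioactivity counted by scintillation to give IC50.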

| SMILES | IC50 |
| --- | --- |
| N=C(N)c1cccc(NC(=O)Nc2ccc(S(=O)(=O)NCCN3CCOCC3)cc2)c1 | > 2500 nM |
| N=C(N)c1cccc(NC(=O)Nc2cccc(C(=N)N)c2)c1 [AMICARBALIDE] | 5 nM |
| N=C(N)c1cccc(NC(=O)Nc2ccc(S(=O)(=O)NCc3ccc(F)cc3)cc2)c1 | 320 nM |
| N=C(N)c1cccc(NC(=O)Nc2ccc(S(=O)(=O)Nc3ccc4ccccc4c3)cc2)c1 | 8200 nM |
| N=C(N)c1cccc(NC(=O)Nc2ccc(S(=O)(=O)NCc3c(F)ccc(F)c3F)cc2)c1 | 17 nM |
| N=C(N)c1ccc(NC(=O)Nc2cccc(S(=O)(=O)NCc3c(F)ccc(F)c3F)c2)cc1 | 190 nM |
| N=C(N)c1ccc(NC(=O)Nc2ccc(S(=O)(=O)NCc3ccccc3)cc2)cc1 | 400 nM |
| N=C(N)c1ccc(NC(=O)Nc2ccc(S(=O)(=O)NCc3c(F)ccc(F)c3F)cc2)cc1 | 210 nM |
| N=C(N)c1cccc(NC(=O)Nc2ccc(S(=O)(=O)NCc3cc(F)c(F)cc3F)cc2)c1 | 1800 nM |
| N=C(N)c1cccc(NC(=O)Nc2ccc(S(=O)(=O)NCc3ccc(F)c(F)c3)cc2)c1 | 1110 nM |
| N=C(N)c1cccc(NC(=O)Nc2ccc(S(=O)(=O)NCc3ccccc3)cc2)c1 | 450 nM |
| N=C(N)c1cccc(NC(=O)Nc2ccc(S(=O)(=O)NCCO)cc2)c1 | 890 nM |
| N=C(N)c1cccc(NC(=O)Nc2ccc(S(=O)(=O)Nc3ccccc3)cc2)c1 | 9000 nM |

The remaining lines, values ahead:

| IC50 | SMILES |
| --- | --- |
| 980 nM | N=C(N)c1cccc(NC(=O)Nc2cccc(S(=O)(=O)NCc3ccc(S(N)(=O)=O)cc3)c2)c1 |
| 620 nM | N=C(N)c1cccc(NC(=O)Nc2ccc(S(=O)(=O)NCc3ccccc3F)cc2)c1 |
| 7 nM | N=C(N)c1cccc(NC(=O)Nc2ccc(S(=O)(=O)NCc3ccc(S(N)(=O)=O)cc3)cc2)c1 |
| 90 nM | N=C(N)c1ccc(NC(=O)Nc2ccc(S(=O)(=O)NCc3ccc(S(N)(=O)=O)cc3)cc2)cc1 |
| > 4900 nM | N=C(N)c1cccc(NC(=O)Nc2ccc(S(N)(=O)=O)cc2)c1 |
| 610 nM | N=C(N)c1cccc(NC(=O)Nc2ccc(S(=O)(=O)N3CCc4ccccc4C3)cc2)c1 |
| > 2500 nM | N=C(N)c1ccc(NC(=O)Nc2cccc(S(=O)(=O)NCc3ccc(S(N)(=O)=O)cc3)c2)cc1 |
| 250 nM | N=C(N)c1cccc(NC(=O)Nc2cccc(S(=O)(=O)NCc3c(F)ccc(F)c3F)c2)c1 |
| 6200 nM | N=C(N)c1cccc(NC(=O)Nc2cccc(S(=O)(=O)NCc3ccccc3)c2)c1 |
| 1110 nM | N=C(N)c1cccc(NC(=O)Nc2ccc(S(=O)(=O)NCc3ccc(F)cc3F)cc2)c1 |
| 500 nM | N=C(N)c1cccc(NC(=O)Nc2ccc(S(=O)(=O)NCc3cccc(F)c3)cc2)c1 |
| 410 nM | N=C(N)c1ccc(NC(=O)Nc2cccc(S(=O)(=O)NCc3ccccc3)c2)cc1 |
| 3000 nM | CNS(=O)(=O)c1ccc(NC(=O)Nc2cccc(C(=N)N)c2)cc1 |
| 17000 nM | N=C(N)c1cccc(NC(=O)Nc2ccc(S(=O)(=O)Nc3cccc4ccccc34)cc2)c1 |
| 3900 nM | CCCCNS(=O)(=O)c1ccc(NC(=O)Nc2cccc(C(=N)N)c2)cc1 |
